Reference: publication PMC8277203 (The Journal of Clinical Endocrinology and Metabolism, 2021)

Columns and labels:
Type in all cases: in vivo, human
[1] = test system: patients with postbariatric hypoglycemia (PBH); experiment: Mixed-meal tolerance testing; settings: for GLP-1, AUC(0–180), mean value (SD) / Glucagon, AUC(0–180), mean value (SD) / Glucose, AUC(0–180), mean value (SD) / GLP-1, fasting, mean value (SD) / GLP-1, peak, mean value (SD) / Glucagon, fasting, mean value (SD) / Glucagon, peak, mean value (SD) / Glucose, AUC(peak:nadir), mean value (SD) / Glucose, fasting, mean value (SD) / Glucose, peak, mean value (SD) / Insulin, fasting, mean value (SD) / Glucose, nadir (primary endpoint), mean value (SD) / Insulin, peak (secondary endpoint), mean value (SD): 14 days, N = 17; for GLP-1, AUC(0–180), mean value (SD) / Glucagon, AUC(0–180), mean value (SD) / Glucose, AUC(0–180), mean value (SD): 0 to 180 minutes; for Glucose, nadir (primary endpoint), mean value (SD): postprandial plasma, within 3 hours of MMTT; for Insulin, peak (secondary endpoint), mean value (SD): postprandial; for Participants requiring rescue during MMTT: vs 47% with placebo
How it was run: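 Crossover design: 18 female patients got SC placebo for 14 days, then the test compound at 30 mg every 12 h and 60 mg each morning for 14 days each, in random order. After an overnight fast, each period ended with a 180-min MMTT: 64 g carbohydrate drink over 10 min. Plasma glucose, insulin, C-peptide, GLP-1 and glucagon were sampled every 15 min. Rescue was IV dextrose (point-of-care glucose ≤50 mg/dL with neuroglycopenic symptoms, or ≤40 mg/dL).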

[2] = test system: patients with postbariatric hypoglycemia (PBH); experiment: Outpatient hypoglycemia captured by SMBG/eDiary; settings: for Rate of Level 2 hypoglycemia, mean value (SD): SMBG <54 mg/dL; for Rate of Level 2 hypoglycemia, mean value (SD) / Rate of Level 1 hypoglycemia, mean value (SD): episodes normalized to 14 days, N = 17; for Rate of Level 1 hypoglycemia, mean value (SD): SMBG <70 mg/dL
How it was run: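 Outpatients logged each hypoglycaemic episode in an eDiary, using a glucometer (SMBG) over each 14-day period. Entries were symptoms, lowest SMBG, treatment, need for assistance, and postprandial or not. Levels were defined as Level 1 SMBG <70 mg/dL, Level 2 <54 mg/dL, and Level 3 needing another person's assistance. Rate was distinct episodes divided by days, normalised to 14 days. Placebo-adjusted LS means came from a mixed-effect model.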

[3] = test system: patients with postbariatric hypoglycemia (PBH); experiment: Outpatient blinded continuous glucose monitoring; settings: for No. events <54 mg/dL 8 AM-12 AM, mean value (SD) / No. events <54 mg/dL 12 AM-8 AM, mean value (SD): CGM, sustained at least 15 minutes, normalized to 14 days; for No. events <54 mg/dL 8 AM-12 AM, mean value (SD) / No. events <54 mg/dL 12 AM-8 AM, mean value (SD) / % Time <54 mg/dL 8 AM-12 AM, mean value (SD) / % Time >250 mg/dL 24 hours, mean value (SD): N = 17; for % Time <54 mg/dL 8 AM-12 AM, mean value (SD) / % Time >250 mg/dL 24 hours, mean value (SD): percentage of CGM values
How it was run: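 Blinded CGM was worn at home through three 14-day periods (placebo, then SC test compound 30 mg twice daily or 60 mg once daily), with two injections daily for blinding. Read-outs were % CGM values <54 mg/dL (8 am–12 am or 12 am–8 am) or >250 mg/dL, normalised to 14 days. LS means were placebo-adjusted by mixed-effect model (treatment, sequence, period fixed; subject within sequence random).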

[4] = Plasma avexitide pharmacokinetics at end of each 14-day treatment period
How it was run: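 Plasma for drug concentration was drawn at the end of each 14-day SC regimen (30 mg every 12 h; 60 mg each morning) on days 29 and 43. Sampling times were −90, 0, 60, 180 and 330 min […], with the trough taken immediately before the −90 min dose. C0, Cmax and AUC0-t were summarised descriptively.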

[5] = test system: patients with postbariatric hypoglycemia (PBH); experiment: Safety: treatment-emergent adverse events, laboratory and physical findings
[6] = avexitide 30 mg twice daily SC, MMTT
[7] = avexitide 30 mg twice daily, MMTT
[8] = avexitide 60 mg once daily SC, MMTT
[9] = avexitide 60 mg once daily, MMTT
[10] = plasma, end of each 14-day treatment period, SC

exendin (9-39) [Avexitide]
Fewer participants requiring rescue during MMTT compared with placebo ([1]; avexitide 30 mg twice daily): 50%
GLP-1, AUC(0–180), mean value (SD) [1, 6]: 330.8 (140.5) h×mg/dL
Glucagon, AUC(0–180), mean value (SD) [1, 6]: 466.7 (131.2) h × mg/dL
Glucose, AUC(0–180), mean value (SD) [1, 6]: 320.0 (89.5) h × mg/dL
GLP-1, fasting, mean value (SD) [1, 6]: 12.7 (3.4) pg/mL
GLP-1, peak, mean value (SD) [1, 6]: 413.3 (193.6) pg/mL
Glucagon, fasting, mean value (SD) [1, 6]: 156.3 (0) pg/mL
Glucagon, peak, mean value (SD) [1, 6]: 196.7 (49.8) pg/mL
Glucose, AUC(peak:nadir), mean value (SD) [1, 6]: 192.3 (91.9) h × mg/dL
Glucose, fasting, mean value (SD) [1, 6]: 87.5 (6.0) mg/dL
Glucose, peak, mean value (SD) [1, 6]: 218.2 (45.2) mg/dL
Insulin, fasting, mean value (SD) [1, 6]: 4.5 (2.7) μIU/mL
Glucose, nadir (primary endpoint), mean value (SD) ([1]; avexitide 30 mg twice daily SC): 57.1 (16.5) mg/dL
Insulin, peak (secondary endpoint), mean value (SD) [1, 6]: 349.5 (156.9) μIU/mL
AUC glucose concentrations higher than placebo [1, 7]: 12%
Increase of mean plasma glucose nadir compared with placebo [1, 7]: 21%
LS mean postprandial insulin peak lower than with placebo [1, 7]: 104.53 μIU/mL
Reduction of peak insulin compared with placebo [1, 7]: 23%
Participants requiring rescue during MMTT ([1]; avexitide 30 mg twice daily): 24%
Fewer participants requiring rescue during MMTT compared with placebo ([1]; avexitide 60 mg once daily): 75%
GLP-1, AUC(0–180), mean value (SD) [1, 8]: 351.1 (127.5) h×mg/dL
Glucagon, AUC(0–180), mean value (SD) [1, 8]: 484.1 (96.7) h × mg/dL
Glucose, AUC(0–180), mean value (SD) [1, 8]: 338.1 (80.7) h × mg/dL
GLP-1, fasting, mean value (SD) [1, 8]: 12.7 (4.6) pg/mL
GLP-1, peak, mean value (SD) [1, 8]: 397.1 (150.2) pg/mL
Glucagon, fasting, mean value (SD) [1, 8]: 156.8 (2.2) pg/mL
Glucagon, peak, mean value (SD) [1, 8]: 182.9 (35.9) pg/mL
Glucose, AUC(peak:nadir), mean value (SD) [1, 8]: 204.6 (86.3) h × mg/dL
Glucose, fasting, mean value (SD) [1, 8]: 84.6 (4.2) mg/dL
Glucose, peak, mean value (SD) [1, 8]: 224.5 (47.3) mg/dL
Insulin, fasting, mean value (SD) [1, 8]: 4.1 (2.6) μIU/mL
Glucose, nadir (primary endpoint), mean value (SD) ([1]; avexitide 60 mg once daily SC): 59.2 (16.1) mg/dL
Insulin, peak (secondary endpoint), mean value (SD) [1, 8]: 357.2 (190.9) μIU/mL
AUC glucose concentrations higher than placebo [1, 9]: 18%
Increase of mean plasma glucose nadir compared with placebo [1, 9]: 26%
LS mean postprandial insulin peak lower than with placebo [1, 9]: 96.29 μIU/mL
Reduction of peak insulin compared with placebo [1, 9]: 21%
Participants requiring rescue during MMTT ([1]; avexitide 60 mg once daily): 12%
Postprandial concentrations of GLP-1 and glucagon relative to placebo ([1]; both avexitide treatment regimens, MMTT): significantly higher
Influence on fasting insulin, GLP-1, or glucagon ([1]; both dosing regimens, MMTT): no influence
Reduction of rate of SMBG <54 mg/dL (Level 2 hypoglycemia) compared with placebo ([2]; avexitide 30 mg twice daily): 40%
Reduction of rate of SMBG <70 mg/dL (Level 1 hypoglycemia) compared with placebo ([2]; avexitide 30 mg twice daily): 30%
Reduction of rate of severe hypoglycemia (Level 3) events ([2]; avexitide 30 mg twice daily): 23%
Rate of Level 2 hypoglycemia, mean value (SD) ([2]; avexitide 30 mg twice daily SC): 1.21 (1.65)
Rate of Level 1 hypoglycemia, mean value (SD) ([2]; avexitide 30 mg twice daily SC): 2.81 (2.13)
Reduction of rate of SMBG <54 mg/dL (Level 2 hypoglycemia) compared with placebo ([2]; avexitide 60 mg once daily): 60%
Reduction of rate of SMBG <70 mg/dL (Level 1 hypoglycemia) compared with placebo ([2]; avexitide 60 mg once daily): 61%
Reduction of rate of severe hypoglycemia (Level 3) events ([2]; avexitide 60 mg once daily): 56%
Rate of Level 2 hypoglycemia, mean value (SD) ([2]; avexitide 60 mg once daily SC): 0.81 (0.88)
Rate of Level 1 hypoglycemia, mean value (SD) ([2]; avexitide 60 mg once daily SC): 1.56 (1.27)
No. events <54 mg/dL 8 AM-12 AM, mean value (SD) ([3]; avexitide 30 mg twice daily SC): 2.82 (3.00)
No. events <54 mg/dL 12 AM-8 AM, mean value (SD) ([3]; avexitide 30 mg twice daily SC): 2.34 (3.03)
% Time <54 mg/dL 8 AM-12 AM, mean value (SD) ([3]; avexitide 30 mg twice daily SC): 0.99 (1.12) %
% Time >250 mg/dL 24 hours, mean value (SD) ([3]; avexitide 30 mg twice daily SC): 0.99 (1.34) %
Reduction of mean percent time with glucose <54 mg/dL ([3]; avexitide 30 mg twice daily, blinded CGM): 50%
No. events <54 mg/dL 8 AM-12 AM, mean value (SD) ([3]; avexitide 60 mg once daily SC): 3.46 (2.48)
No. events <54 mg/dL 12 AM-8 AM, mean value (SD) ([3]; avexitide 60 mg once daily SC): 3.56 (4.18)
% Time <54 mg/dL 8 AM-12 AM, mean value (SD) ([3]; avexitide 60 mg once daily SC): 1.49 (1.70) %
% Time >250 mg/dL 24 hours, mean value (SD) ([3]; avexitide 60 mg once daily SC): 0.85 (0.98) %
Reduction of mean percent time with glucose <54 mg/dL ([3]; avexitide 60 mg once daily, blinded CGM): 24%
Percent time with glucose >250 mg/dL ([3]; blinded CGM, across treatment groups): less than 1%
Evidence of systemic plasma exposure ([4]; both dosing regimens): observed in all patients
Mean (AUC0-t) exposure, higher for 60 mg once daily than 30 mg twice daily [4, 10]: 40%
Peak (Cmax) exposure, higher for 60 mg once daily than 30 mg twice daily [4, 10]: 72%
Serious adverse event (presyncope), reported as unrelated to study drug and self-limited ([5]; avexitide 60 mg once daily): 1
Changes in vital signs, body weight, hematology or chemistry ([5]; both dosing regimens): No clinically significant changes
Patient withdrawals ([5]; both dosing regimens): no patient withdrawals
Treatment-related serious adverse events ([5]; both dosing regimens): no treatment-related serious adverse events
Tolerability ([5]; both dosing regimens, 28 days): well tolerated
